Measured values as given in ChEMBL document CHEMBL1275322, “Synthesis and cytotoxic evaluation of 1-carboxamide and 1-amino side chain substituted β-carbolines” (Eur J Med Chem, 2010).

Legend:
Type in all cases: functional, cell-based
[1] = Cytotoxicity against human […] cells by MTT assay
Method in brief: (§1)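 Cells grown in RPMI-1640 with 10% (v/v) fetal calf serum, 100 μg ml⁻¹ penicillin and 100 μg ml⁻¹ streptomycin at 37 °C, humidified 5% CO₂, in 96-well cultures. Compounds from DMSO stocks; final DMSO 2% (v/v) or lower. MTT staining read as optical density. IC50 is the concentration reducing OD by 50% vs untreated cells. Mean ± SD of at least five independent determinations. Top concentration 300 μM.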

HepG2 = experiment: Cytotoxicity against human HepG2 cells by MTT assay; method in brief: as §1
MCF7 = experiment: Cytotoxicity against human MCF7 cells by MTT assay; method in brief: as §1
OS-RC-2 = experiment: Cytotoxicity against human OS-RC2 cells by MTT assay; method in brief: as §1
786-0 = experiment: Cytotoxicity against human 786-0 cells by MTT assay; method in brief: as §1
769-P = experiment: Cytotoxicity against human 769-P cells by MTT assay; method in brief: as §1
A-375 = experiment: Cytotoxicity against human A375 cells by MTT assay; method in brief: as §1
HT-29 = experiment: Cytotoxicity against human HT-29 cells by MTT assay; method in brief: as §1
KB = experiment: Cytotoxicity against human KB cells by MTT assay; method in brief: as §1
CWR22R = experiment: Cytotoxicity against human 22Rv1 cells by MTT assay; method in brief: as §1

Row | Structure (SMILES) | IC50 [1] [µM] | IC50 (HepG2) [µM] | IC50 (MCF7) [µM] | IC50 (OS-RC-2) [µM] | IC50 (786-0) [µM] | IC50 (769-P) [µM] | IC50 (A-375) [µM] | IC50 (HT-29) [µM] | IC50 (KB) [µM] | IC50 (CWR22R) [µM]
1 | NCCNC(=O)c1nccc2c1[nH]c1ccccc12 | 77.7 | 122 | 80.4 | 63.9 | 86.1 | 124 | 65.3 | 55.6 | 118 | 124
2 | NCCNc1nccc2c1[nH]c1ccccc12 | 36 | 30.6 | 87.2 | 40 | 31.9 | 31.5 | 33.4 | 33.4 | 25.4 | 41.3
3 | CCCCn1c2ccccc2c2ccnc(Br)c21 | > 300 | > 300 | 256 | 136 | > 300 | > 300 | > 300 | 186 | > 300 | 236
4 | Fc1c(F)c(F)c(Cn2c3ccccc3c3ccnc(Br)c32)c(F)c1F | > 300 | > 300 | > 300 | > 300 | > 300 | > 300 | > 300 | > 300 | > 300 | > 300
5 | Brc1nccc2c3ccccc3n(CCCc3ccccc3)c12 | > 300 | > 300 | > 300 | 93.9 | > 300 | 123 | > 300 | 86.6 | > 300 | 88
6 | CCCCn1c2ccccc2c2ccnc(NCCN)c21 | 25.3 | 6.6 | 33.6 | 9.3 | 18.9 | 68.7 | 22.8 | 13.3 | 20.5 | 14.2
7 | NCCNc1nccc2c3ccccc3n(Cc3ccc(F)cc3)c12 | 9.7 | 4.4 | 21.4 | 16.3 | 18.8 | 1.8 | 15.6 | 9.1 | 19.1 | 17.9
8 | NCCNc1nccc2c3ccccc3n(Cc3c(F)c(F)c(F)c(F)c3F)c12 | 11.9 | 12.8 | 15.1 | 12 | 5.8 | 10.4 | 12 | 9.9 | 11.8 | 12.5
9 | NCCNc1nccc2c3ccccc3n(CCCc3ccccc3)c12 | 9.6 | 13.3 | 9.3 | 4.6 | 6.9 | 11.1 | 7.3 | 5.6 | 4.9 | 8.6
10 | NCCCCNc1nccc2c3ccccc3n(CCCc3ccccc3)c12 | 8 | 4 | 12.8 | 4.2 | 2.7 | 2.2 | 9.5 | 17.5 | 11.3 | 2.9
11 | NCCCCCCNc1nccc2c3ccccc3n(CCCc3ccccc3)c12 | 12.4 | 12.1 | 17.9 | 8.4 | 11.3 | 13.6 | 16.3 | 21.5 | 13 | 11.5
12 | NCCCCCCNC(=O)c1nccc2c1[nH]c1ccccc12 | 109 | 85.5 | 46.8 | 58.5 | 72.7 | 75.3 | 37.7 | 73.2 | 86.9 | 33.6
13 | CCN(CC)CCCNC(=O)c1nccc2c1[nH]c1ccccc12 | 174 | 243 | 164 | 93.9 | 111 | 54 | 107 | 61.2 | 62.3 | 46.2
14 | CC[N+](C)(CC)CCCNC(=O)c1nccc2c1[nH]c1ccccc12 | > 300 | > 300 | > 300 | > 300 | > 300 | > 300 | > 300 | > 300 | > 300 | > 300
15 | CC[N+](CC)(CCCNC(=O)c1nccc2c1[nH]c1ccccc12)Cc1ccccc1 | > 300 | > 300 | 51.1 | > 300 | 137 | 101 | > 300 | > 300 | > 300 | 71.4
16 | NCCNC(=O)c1nccc2c3ccccc3n(CCCc3ccccc3)c12 | 20 | 15.9 | 22.3 | 15.7 | 11.8 | 32.5 | 13.7 | 17.9 | 9.9 | 10.8
17 | CCN(CC)CCCNC(=O)c1nccc2c3ccccc3n(CCCc3ccccc3)c12 | 22.3 | 22.1 | 31.4 | 36.9 | 31.4 | 61 | 33.8 | 53.4 | 14 | 26.9
18 | Fc1ccc(Cn2c3ccccc3c3ccnc(Br)c32)cc1 | > 300 | > 300 | > 300 | > 300 | > 300 | 252 | > 300 | 245 | > 300 | > 300
19 | OCCNc1[nH]ccc2c3ccccc3nc1-2 | > 300 | 130 | > 300 | 220 | > 300 | 272 | > 300 | > 300 | > 300 | 136
